Source: PubChem (several laboratories)
Mdm2 MdmX PPI: inhibitors of human Mdm2-MdmX association, primary screen, cell-based, luminescence, split luciferase, SaOS-2, uHTS; inhibition, % at 8 µM; hit rate 3% among 330,000; SaOS-2 split-luciferase Mdm2/MdmX complementation;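 active = inhibition of at least 50% at 8 µM in the primary screen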
T cruzi inh: inhibitors of intracellular T. cruzi growth, primary screen, luminescence, NIH3T3 host cells; T. cruzi beta-gal in NIH3T3, 90 h; hit rate 1.4% among 300,000; AID 1885, 2009; inhibition, % (test concentration not listed);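 active = mean inhibition across valid replicates above about 55%, limit read from the data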;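 note: signal also drops with host cell toxicity which is not excluded here; 0% = plate median of DMSO wells and 100% = zero luminescence signal; higher percent means less beta-gal luminescence so fewer parasites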
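Material: NIH/3T3 host cells with β-galactosidase reporter T. cruzi; Input: 5,000 host fibroblasts per well; Medium: DMEM, 2% fetal bovine serum; Compound: 50 nL DMSO compound solution per well; Schedule: 3 h host attachment, then at least 90 h co-culture; Detection: luminescent β-galactosidase signal after 60 min lysis.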
SKKanGAS inh: S. pyogenes SKKanGAS growth inhibitors in kanamycin, primary screen, streptokinase expression inhibitor project, SKKanGAS strain, BacTiter-Glo luminescence; 6 h; inhibition, % at 7.5 µM; hit rate 1.3% among 300,000; AID 1662, 2009;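 active = mean replicate score, as percent of positive control median, at least 50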;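 note: strain carries kanamycin resistance gene driven by streptokinase promoter and grows in 40 µg/ml kanamycin; loss of luminescence reflects streptokinase promoter inhibition or plain growth inhibition; 0% = median of DMSO wells and 100% = positive control at its reference dose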
CSC inhib: cancer stem cell viability inhibitors, primary screen, luminescence. AID 2717, 2010. inhibition, % at 7.5 µM. cancer stem cell-like cells viability. hit rate 1.1% among 300,000; in the data active = inhibition above about 75%; tested in HMLE shEcad cells
aSyn 5UTR inh: MLPCN primary screen, SNCA 5' untranslated region. alpha-synuclein 5'UTR reporter, inhibitor activity. inhibition, % (tested at 7.5 µM). hit rate 0.82% among 300,000. AID 1813, 2009; in the data active = inhibition above about 60%;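 note: H4 neuroglioblastoma cells stably carrying SNCA 5'UTR luciferase fusion; 0% = DMSO wells and 100% = positive control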
* = called active by the depositor; ? = inconclusive; . = no result shown. The list is not random: actives were taken first. Their share in the collection is about 5.4%.

SMILES | Mdm2 MdmX PPI | T cruzi inh | SKKanGAS inh | CSC inhib | aSyn 5UTR inh
CCCCN(CC)CCNC(=O)c1cn(-c2ccc(Cl)cc2)c(=O)c2ccccc12 | 23 | 68* | 2 | -9 | -29
O=[N+]([O-])c1ccc2c(c1)nc(CO)n2Cc1ccccc1 | 17 | -13 | 0 | . | 9
CSc1ccc(/C=C/C(=O)OCC(=O)N2CCN(S(=O)(=O)c3ccc(C)cc3C)CC2)cc1 | -25 | . | . | -11 | .
COc1cc(NC(=O)c2cccc(COCC(F)(F)C(F)F)c2)cc(OC)c1OC | 11 | -23 | -1 | -2 | 11
Nc1ncnc(Oc2ccccc2F)c1[N+](=O)[O-] | 16 | -12 | -4 | -10 | -23
COc1ccc(-c2noc(-c3ccccc3-c3ccccc3)n2)cc1OC | 18 | 27 | 26 | 80* | -3
Cc1ccc(N2CC(C(=O)Nc3nnc(SCCN4CCOCC4)s3)CC2=O)cc1 (centres undefined) | 4 | 0 | -2 | -14 | -15
COc1ccc(C(=O)Nc2sc(C)c(-c3ccccc3)c2C#N)cc1OC | -40 | 32 | 54* | -1 | -92
Cc1cccc(NC(=S)NC23CN4CN(CN(C4)C2)C3)c1C | 13 | 6 | -2 | -17 | 4
O=c1c(O)c(-c2cccs2)oc2ccccc12 | 48 | 27 | 76* | 19 | -55
Cc1c([N+](=O)[O-])nnn1-c1cc(Cl)cc(Cl)c1 | 18 | 63* | 40 | 0 | 10
CCCCCCSc1ccc(-c2nc3ccc(C)cn3c2NCc2ccccc2)cc1 | -20 | 13 | 10 | 9 | 1
CC(C)c1csc(CN2CCC(CO)(Cc3cccc(F)c3)CC2)n1 | 5 | 68* | -3 | -2 | -4
Cc1onc(-c2c(Cl)cccc2Cl)c1C(=O)NNc1ccccc1 | 11 | 30 | -6 | 91* | -6
COc1ccc(NC(=O)CN2C(=O)C(C)Oc3ccccc32)cc1OC (centres undefined) | -3 | 0 | 3 | -7 | -1
Brc1ccccc1OCCCCCN1CCCC1 | 21 | 57* | 2 | -14 | -8
Cc1ccc(/C=N/NC(=O)c2nnn(-c3nonc3N)c2-c2cccs2)cc1 | 4 | 29 | 13 | -6 | 69*
COc1ccccc1NC(=O)C(=O)N/N=C/c1ccc([N+](=O)[O-])s1 | . | 62* | 3 | . | -138
CC(C)Cc1nc(N2CCCCC2)c(C#N)c2c1CCC2 | -14 | 22 | 51* | -14 | -6
CN(CC1CCCN(CCc2cccc(C(F)(F)F)c2)C1)C(=O)c1ccco1 (centres undefined) | -18 | 60* | 5 | 8 | 5
O=C(O)c1ccc(N/N=C/c2ccc(OC(=O)c3ccccc3Cl)cc2)cc1 | -28 | -28 | 63* | -7 | ?
CN1CCN(CCCNC(=O)c2ccc(/C=C3\Sc4ccccc4N(Cc4ccccc4F)C3=O)cc2)CC1 | . | 69* | 1 | . | 7
CCOC(=O)c1c(NC(=O)C(C)OC(=O)c2ccc(NC(=O)CC#N)cc2)sc2c1CCCC2 (centres undefined) | 41 | 5 | 38 | 1 | -37
Cc1nc2c(C)cccn2c(=O)c1NC(=O)c1ccco1 | -12 | -6 | 39 | . | -3
O=C(C(=O)N1CCCCC1)c1cn(CC(=O)N2CCCCCC2)c2ccccc12 | 1 | 36 | -1 | -15 | 3
SMILES | Mdm2 MdmX PPI | T cruzi inh | SKKanGAS inh | CSC inhib | aSyn 5UTR inh
Cc1ccc(-c2ccc(/C=C3\SC(N4CCOCC4)=NC3=O)o2)cc1 | 39 | 66* | 13 | 20 | -72
CC(=O)OCCc1c2ccccc2c(CCCN(C)C)c2ccccc12 | 2 | 45 | 1 | -6 | 103*
Cc1ccc2c(c1)C(=O)CC1(CCC(C(C)(C)C)CC1)O2 (centres undefined) | 25 | 2 | 68* | -2 | 17
COc1ccc(C(=O)c2ccc(N(C)C)cc2)c2ccccc12 | 40 | 8 | -6 | . | 74*
COc1ccc(NC(C)=O)cc1CP(=O)(c1ccccc1)c1ccccc1 | 18 | -4 | -2 | -15 | 0
O=C(Cn1c(=O)n(Cc2ccco2)c(=O)c2c3c(sc21)CCCCC3)c1ccccc1 | -11 | -2 | -21 | 12 | -24
O=C(NNc1c(Cl)cccc1Cl)c1c(F)cccc1Cl | 16 | -12 | 51* | -13 | 7
COc1cc(/C=N/NC(=O)c2cccc(S(=O)(=O)N3CCCC3)c2)cc(OC)c1O | -1 | -11 | -8 | -10 | 3
Cc1cc(C)c2c(c1)NC(c1cc3c(cc1Br)OCO3)C1CC=CC21 (centres undefined) | . | 25 | 51* | 40 | 35
